Assay results as given in article PMC9075408 (Journal of the American Heart Association: Cardiovascular …, 2021).

Experiments:
[1] = Plasma and hippocampal levels of 1-DL-MTRP by HPLC-MS/MS in CA/CPR rats; format: in vivo; settings: rat
[2] = system: rats resuscitated from cardiac arrest; assay: Myocardial function by transthoracic echocardiography in CA/CPR rats; format: in vivo, rat
Procedure, shortened: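 Rats were pretreated by gavage with test compound (800 mg/kg per dose) or 1% carboxymethylcellulose 16 and 2 h before 8 min untreated CA and 8 min CPR. At 4 and 96 h post-ROSC, LV systolic function was assessed by transthoracic M-mode, 2D, pulsed, color and tissue Doppler echocardiography. Anaesthesia at 96 h was intraperitoneal thiopental 50 mg/kg, with 10 mg/kg recall doses if needed. Analysis used ordinary 2-way ANOVA with Sidak post hoc.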

[3] = system: rats resuscitated from cardiac arrest; assay: Neurological deficit score; format: in vivo, rat; settings: 24, 48, 72, and 96 hours post-ROSC, all time points; score 0 (normal) to 500 (brain death)
[4] = system: IL1β and Arg1 mRNA, brain cortex; assay: Inflammatory gene expression; format: in vivo, rat; settings: brain cortex 96 hours post-ROSC; not statistically significant
Procedure, shortened: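 Male Sprague-Dawley ex-breeder rats underwent 8 min untreated CA and 8 min CPR after gavage with test compound (800 mg/kg per dose) or 1% carboxymethylcellulose vehicle 16 and 2 h before CA; naive rats served as controls. At 96 h post-ROSC, cortical RNA was analysed by SYBR Green real-time PCR with exon-spanning primers and Gapdh reference. Results were calculated by ΔΔCt as fold induction, mean±SD, n=4-6/group, Kruskal-Wallis/Dunn's.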

[5] = system: kynurenine pathway (IDO, tryptophan→kynurenine step); settings: 96 hours post-ROSC
[6] = system: rats resuscitated from cardiac arrest; assay: CPR outcomes and survival in rat model of electrically induced CA/CPR; format: in vivo
[7] = system: kynurenine pathway (IDO, tryptophan→kynurenine step)
[8] = system: rats resuscitated from cardiac arrest; assay: Hemodynamics; format: in vivo, rat; settings: mean±SD
[9] = system: rats resuscitated from cardiac arrest; assay: Plasma high-sensitivity cardiac troponin T; format: in vivo, rat; settings: median [quartile 1–quartile 3]
Procedure, shortened: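 Arterial blood was drawn from the femoral cannula into K3-EDTA tubes 15 min before CA and at 4 and 96 h post-ROSC. Rats had received gavage test compound (800 mg/kg per dose) or carboxymethylcellulose vehicle 16 and 2 h pre-CA, then 8 min CA and 8 min CPR. Plasma hs-cTnT was measured by electrochemiluminescence immunoassay and analysed by ordinary 2-way ANOVA with Sidak test.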

[10] = 2 oral doses of 800 mg/kg 16 and 2 hours before CA, 15 minutes pre-CA and 2 hours post-ROSC
[11] = 2 oral doses of 800 mg/kg 16 and 2 hours before CA, 96 hours post-ROSC

Structure (SMILES): Cn1cc(CC(N)C(=O)O)c2ccccc21 (racemic) [1‐DL‐MTRP, 1‐methyl‐DL‐tryptophan]
- 1-DL-MTRP plasma concentration, average [1, 10]: 34 µg/mL
- 1-DL-MTRP plasma concentration, range [1, 10]: 20 to 40 µg/mL
- 1-DL-MTRP hippocampal concentration, average [1, 11]: 11.4 µg/g
- 1-DL-MTRP plasma concentration, average [1, 11]: 21 µg/mL
- drug levels (plasma and brain) as molar concentrations ([1]; 96 hours post-ROSC): 52 to 96 µmol/L
- LVEF ([2]; PR 4 h): 36.8±3.2%
- LVEF ([2]; PR 96 h): 75.3±3.2%
- NDS values vs vehicle-treated rats [3]: lower
- Arg1 gene expression [4]: tendency towards an increase
- CA-induced IL1β upregulation (mRNA) [4]: slightly reduced
- hippocampal kynurenine levels vs vehicle-treated rats ([5]; P=0.0409, comparable to naive rats): significantly lower than in vehicle‐treated rats
- hippocampal 5-HT concentrations ([5]; vs naive rats): superimposable to those measured in naive rats
- Resuscitation, no./total ([6]; 800 mg/kg by gavage 16 and 2 h before CA, 8 min CA, 8 min CPR): 15/17
- Time to ROSC ([6]; median [quartile 1–quartile 3]): 481 [370–482] s
- 4-h survival, no./resuscitated ([6]; rat, in vivo): 15/15
- 96-h survival, no./resuscitated ([6]; rat, in vivo): 10/15
- Shocks to ROSC ([6]; rat, in vivo): 1 no.
- animals that survived up to 96 hours after CA ([6]; vehicle 62%): 66%
- successfully resuscitated animals ([6]; vehicle 84%): 88%
- plasma kynurenine levels, % lower than in vehicle-treated rats ([7]; 15 minutes pre-CA, P=0.0243): 24%
- plasma kynurenine levels following CA vs vehicle-treated rats ([7]; PR 2 hours and PR 96 hours, same time points): markedly lower than in vehicle‐treated rats
- CPP ([8]; PR 10 min): 57±21 mm Hg
- DAP ([8]; PR 10 min): 57±21 mm Hg
- HR ([8]; PR 10 min): 237±54 beats per min
- MAP ([8]; PR 10 min): 76±20 mm Hg
- SAP ([8]; PR 10 min): 103±17 mm Hg
- CPP ([8]; PR 1 h): 84±9 mm Hg
- DAP ([8]; PR 1 h): 84±9 mm Hg
- HR ([8]; PR 1 h): 335±12 beats per min
- MAP ([8]; PR 1 h): 96±9 mm Hg
- SAP ([8]; PR 1 h): 117±9 mm Hg
- CPP ([8]; PR 2 h): 81±12 mm Hg
- DAP ([8]; PR 2 h): 81±12 mm Hg
- HR ([8]; PR 2 h): 360±20 beats per min
- MAP ([8]; PR 2 h): 96±13 mm Hg
- SAP ([8]; PR 2 h): 118±12 mm Hg
- CPP ([8]; PR 3 h): 75±15 mm Hg
- DAP ([8]; PR 3 h): 74±15 mm Hg
- HR ([8]; PR 3 h): 358±23 beats per min
- MAP ([8]; PR 3 h): 89±16 mm Hg
- SAP ([8]; PR 3 h): 111±18 mm Hg
- CPP ([8]; PR 4 h): 73±20 mm Hg
- DAP ([8]; PR 4 h): 78±15 mm Hg
- HR ([8]; PR 4 h): 351±51 beats per min
- MAP ([8]; PR 4 h): 94±17 mm Hg
- SAP ([8]; PR 4 h): 115±17 mm Hg
- CPP ([8]; Pre-CA): 109±13 mm Hg
- DAP ([8]; Pre-CA): 114±12 mm Hg
- HR ([8]; Pre-CA): 375±34 beats per min
- MAP ([8]; Pre-CA): 127±13 mm Hg
- SAP ([8]; Pre-CA): 151±13 mm Hg
- hs-cTnT ([9]; PR 4 h): 4965 [2978–5242] pg/mL
- hs-cTnT ([9]; PR 96 h): 64 [36–278] pg/mL
- hs-cTnT ([9]; Pre-CA): 98 [66–111] pg/mL
